# Source: ChEMBL document CHEMBL2321767, “Synthesis and anticonvulsant activity of bioisosteres of trimethadione, N-derivative-1,2,3-oxathiazolidine-4-one-2,2-dioxides from α-hydroxyamides” (Bioorg Med Chem, 2013)
# Active and inactive are the calls of the source.
# What was measured:
# Mus musculus [1] = test: Anticonvulsant activity in ip dosed Swiss albino mouse assessed as protection against maximal electric shock-induced tonic-clonic seizures measured up to 4 hrs; format: functional
# In short: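 Male Swiss albino mice given test substances ip in 30% PEG 400/10% water. Various doses, each group of six mice, tested by MES at the maximal time effect. Protection means no hind-limb tonic extension after ear-clip electroshock. ED50 and 95% confidence intervals computed by the Litchfield–Wilcoxon method.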
# Mus musculus [2] = test: Anticonvulsant activity in ip dosed Swiss albino mouse assessed as time of maximal protection against maximal electric shock-induced tonic-clonic seizures; format: functional
# In short: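 Ip-dosed male Swiss albino mice (vehicle 30% PEG 400/10% water) tested in the MES test (ear-clip electroshock, endpoint abolition of hind-limb tonic extension) at several times after dosing. The maximal time effect is the time of peak protection.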
# Mus musculus [3] = test: Anticonvulsant activity in Swiss albino mouse assessed as protection against maximal electric shock-induced tonic-clonic seizures at 30 mg/kg, ip measured after 0.5 hrs relative to control; format: functional, organism-based; set-up: dose 30 mg/kg
# In short: (§1)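 Adult male Swiss albino mice (18–25 g) dosed ip with 30 or 100 mg/kg in 30% PEG 400/10% water, 0.01 mL/g. MES tested 0.5 and 4 h later: electroshock via ear clips. Protection means no hind-limb tonic extension. Result reported as mice protected out of mice tested (3 per group).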
# Mus musculus [4] = test: Anticonvulsant activity in Swiss albino mouse assessed as protection against scPTZ-induced tonic-clonic seizures at 30 mg/kg, ip measured after 4 hrs relative to control; format: functional, organism-based; set-up: dose 30 mg/kg
# In short: (§2)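 Adult male Swiss albino mice (18–25 g) given test substance ip at 30 or 100 mg/kg in 30% PEG 400/10% water. At 0.5 or 4 h, PTZ 85 mg/kg sc (0.5% in 0.9% saline) into the posterior midline. Mice observed 30 min. Protection means no threshold seizure, i.e. no clonic spasm lasting ≥5 s. Scored as protected/tested, 2 mice per group.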
# Mus musculus [5] = test: Anticonvulsant activity in Swiss albino mouse assessed as protection against scPTZ-induced tonic-clonic seizures at 100 mg/kg, ip measured after 0.5 hrs relative to control; format: functional, organism-based; set-up: dose 100 mg/kg; in short: as §2
# Mus musculus [6] = test: Neurotoxicity against Swiss albino mouse at 30 mg/kg, ip measured after 0.5 hrs by rotarod test; format: toxicity, organism-based; set-up: dose 30 mg/kg, route intraperitoneal; details: in vivo
# In short: (§3)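 Male Swiss albino mice (18–25 g) dosed ip at 30 or 100 mg/kg in 30% PEG 400/10% water. Minimal neurotoxicity checked on the rotarod 0.5 and 4 h after dosing, as failure to keep balance on the rotating rod. Reported as affected/tested, 5 mice per group.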
# Mus musculus [7] = test: Toxicity against Swiss albino mouse assessed as mortality at 30 to 100 mg/kg, ip; format: organism-based; set-up: dose 30-100 mg/kg, route intraperitoneal; details: in vivo
# In short: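 Adult male Swiss albino mice (18–25 g; 12 h light/dark cycle, free food and water) were dosed ip at 30 and 100 mg/kg in 30% PEG 400 and 10% water, 0.01 mL/g body weight. Testing was at 0.5 and 4 h in the MES, scPTZ and RotoRod assays, with deaths recorded during these assays.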
# Mus musculus [8] = test: Neurotoxicity against Swiss albino mouse at 100 mg/kg, ip measured after 4 hrs by rotarod test; format: toxicity, organism-based; set-up: dose 100 mg/kg, route intraperitoneal; details: in vivo; in short: as §3
# Mus musculus [9] = test: Anticonvulsant activity in Swiss albino mouse assessed as protection against maximal electric shock-induced tonic-clonic seizures at 100 mg/kg, ip measured after 0.5 hrs relative to control; format: functional; in short: as §1
# Mus musculus [10] = test: Anticonvulsant activity in Swiss albino mouse assessed as protection against scPTZ-induced tonic-clonic seizures at 100 mg/kg, ip measured after 4 hrs relative to control; format: functional, organism-based; set-up: dose 100 mg/kg; in short: as §2
# Mus musculus [11] = test: Anticonvulsant activity in Swiss albino mouse assessed as protection against maximal electric shock-induced tonic-clonic seizures at 30 mg/kg, ip measured after 4 hrs relative to control; format: functional; in short: as §1
# Mus musculus [12] = test: Anticonvulsant activity in Swiss albino mouse assessed as protection against maximal electric shock-induced tonic-clonic seizures at 100 mg/kg, ip measured after 4 hrs relative to control; format: functional, organism-based; set-up: dose 100 mg/kg; in short: as §1
# Mus musculus [13] = test: Anticonvulsant activity in Swiss albino mouse assessed as protection against scPTZ-induced tonic-clonic seizures at 30 mg/kg, ip measured after 0.5 hrs relative to control; format: functional, organism-based; set-up: dose 30 mg/kg; in short: as §2
# Mus musculus [14] = test: Neurotoxicity against Swiss albino mouse at 100 mg/kg, ip measured after 0.5 hrs by rotarod test; format: toxicity, organism-based; set-up: dose 100 mg/kg, route intraperitoneal; details: in vivo; in short: as §3
# Mus musculus [15] = test: Neurotoxicity against Swiss albino mouse at 30 mg/kg, ip measured after 4 hrs by rotarod test; format: toxicity, organism-based; set-up: dose 30 mg/kg, route intraperitoneal; details: in vivo; in short: as §3
# Mus musculus [16] = species: Mus musculus; test: Ratio of phenytoin ED50 to compound ED50 for protection against maximal electric shock-induced tonic-clonic seizures in Swiss albino mouse; format: functional
# Mus musculus [17] = species: Mus musculus; test: Ratio of trimathadione ED50 to compound ED50 for protection against maximal electric shock-induced tonic-clonic seizures in Swiss albino mouse; format: functional
# Mus musculus [18] = species: Mus musculus; test: Ratio of valproic acid ED50 to compound ED50 for protection against maximal electric shock-induced tonic-clonic seizures in Swiss albino mouse; format: functional
Compound,ED50 (Mus musculus [1]) [mg/kg],Time (Mus musculus [2]) [h],Activity (Mus musculus [3]),Activity (Mus musculus [4]),Activity (Mus musculus [5]),Activity (Mus musculus [6]),Activity (Mus musculus [7]),Activity (Mus musculus [8]),Activity (Mus musculus [9]; route intraperitoneal) [%],Activity (Mus musculus [10]),Activity (Mus musculus [11]; route intraperitoneal) [%],Activity (Mus musculus [12]),Activity (Mus musculus [13]),Activity (Mus musculus [14]),Activity (Mus musculus [15]),Activity (Mus musculus [9]),Activity (Mus musculus [11]),Ratio ED50 (Mus musculus [16]),Ratio ED50 (Mus musculus [17]),Ratio ED50 (Mus musculus [18])
CN1C(=O)OC(C)(C)C1=O [TRIMETHADIONE],627,0.5,–,–,–,–,–,–,–,–,–,–,–,–,–,–,–,–,–,–
CC(C)(O)C(=O)NC1CCCCC1,25.2,0.5,Active,inactive,inactive,Non-toxic,Non-toxic,Non-toxic,100,inactive,100,Active,inactive,Non-toxic,Non-toxic,–,–,–,–,–
CC1(C)OS(=O)(=O)N(CCc2ccccc2)C1=O,91.1,2,Active,inactive,Active,Non-toxic,Non-toxic,Non-toxic,–,Active,–,Active,Active,Non-toxic,Non-toxic,Active,Active,–,–,–
CCCCNC(=O)C(O)(c1ccccc1)c1ccccc1,–,–,Active,inactive,inactive,Non-toxic,Non-toxic,Non-toxic,100,inactive,100,Active,inactive,Non-toxic,Non-toxic,–,–,–,–,–
CCCNC(=O)C(C)(C)O,–,–,Active,inactive,inactive,Non-toxic,Non-toxic,Non-toxic,–,inactive,100,inactive,inactive,Non-toxic,Non-toxic,Active,–,–,–,–
CCCN1C(=O)C(C)(C)OS1(=O)=O,–,–,Active,inactive,inactive,Non-toxic,Non-toxic,Non-toxic,–,inactive,–,Active,inactive,Non-toxic,Non-toxic,Active,inactive,–,–,–
CC(C)(O)C(=O)NCCc1ccccc1,53.9,1,Active,inactive,Active,Non-toxic,Non-toxic,Non-toxic,100,Active,–,Active,inactive,Non-toxic,Non-toxic,–,Active,–,–,–
CCCCN1C(=O)C(C)(C)OS1(=O)=O,0.06,2,Active,Active,inactive,Non-toxic,Non-toxic,Non-toxic,–,Active,–,Active,Active,Non-toxic,Non-toxic,inactive,Active,90,10000,4700
CC1(C)OS(=O)(=O)N(Cc2ccccc2)C1=O,15.1,4,Active,inactive,Active,Non-toxic,Non-toxic,Non-toxic,–,inactive,100,Active,inactive,Non-toxic,Non-toxic,Active,–,–,40,19
O=C1NC(=O)C(c2ccccc2)(c2ccccc2)N1 [PHENYTOIN],5.54,1,–,–,–,–,–,–,–,–,–,–,–,–,–,–,–,–,–,–
CCCCNC(=O)C(C)(C)O,44.6,6,inactive,Active,inactive,Non-toxic,Non-toxic,Non-toxic,100,Active,–,Active,Active,Non-toxic,Non-toxic,–,Active,–,–,–
CC(C)(O)C(=O)NCc1ccccc1,9.1,0.25,Active,inactive,Active,Non-toxic,Non-toxic,Non-toxic,100,Active,–,inactive,Active,Non-toxic,Non-toxic,–,Active,–,–,30
